The text below walks through data of PubChem BioAssay.

The nature of assay [1]: inhibitors of TNFa-induced NFkB p65 translocation, primary screen, imaging, HUVEC, MLSMR starter and 10KST1 sets (AID 438;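 active = inhibition above 20% together with a positive visual image hit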;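 note: compound added about 3h40 before a 20 min TNFalpha stimulation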;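 for inhibition: signal is the nuclear over cytoplasmic p65 intensity ratio per well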). The conditions noted are these: HUVEC TNFa-induced p65 nuclear translocation; cell count: measured here: nuclei count (cytotoxicity indicator), at 2.08 µM; inhibition: at 2 µM, stronger effect = higher value, 0% TNFa-plus-vehicle, 100% no-TNFa wells.
Assay [2] in a line: endothelial E-selectin expression blockers – imaging, HUVEC, immunofluorescence, MLSMR starter and 10KST1 sets, primary screen (AID 487;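 active = visually confirmed hit in the image check and inhibition above 20%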;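 for inhibition: signal is fraction of cell area covered by stained E-selectin grains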;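 for nuclei count: 100% = median nuclei count of all wells on the same plate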). The settings on record: HUVEC TNFalpha-induced E-selectin immunofluorescence imaging, at 2 µM; inhibition: stronger effect = higher value; nuclei count: measured here: cell number, toxicity.
Assay [3] is described as follows: Primary imaging screen for DUSP6 inhibitors that restore phospho-Erk in transfected HeLa cells, chemical complementation (AID 609;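 active = compounds giving at least 50% inhibition in the cell-based MKP-3 phosphatase rescue imaging test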;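 for inhibition: phospho-Erk level distribution per well compared with pooled transfected vehicle control wells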). The settings on record: HeLa MKP-3 transfected, phospho-Erk imaging KS statistic, at 10 µM, cells stimulated with TPA for 15 min.
In assay [4] the target is Dual specificity protein phosphatase 6 (Homo sapiens) (UniProt Q16828). The assay is described as above. The conditions noted are these: HeLa MKP-3 transfected, phospho-Erk imaging KS statistic; at 10 µM; stronger effect = higher value; cells stimulated with TPA for 15 min.
Assay [5] addresses Voltage-gated potassium channel subunit beta-2 (Rattus norvegicus) (UniProt P62483). As to the kind of experiment: inhibitors of rat Kvbeta2 reductase activity – biochemical, NADPH fluorescence, primary screen (AID 622;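 active = fluorescence slope higher than the sample average by over 3 SD, cut at about -0.22 in these data, passing the limit was not always enough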;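 note: slope of raw intensity against log time taken from 70 to 1610 s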). The conditions noted are these: recombinant KvBeta, 4-cyanobenzaldehyde reduction, at 10 µM, stronger effect = higher value.
Assay [6] has the same target. In words: enhancers of rat Kvbeta2 NADPH turnover – biochemical, NADPH fluorescence, primary screen (AID 623;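 active = NADPH fluorescence slope more negative than the mean of all samples by about 3 SD, 99.7% confidence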;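 note: fluorescence intensity change per second fitted from 20 to 320 s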). The conditions noted are these: Recombinant KvBeta, NADPH fluorescence decrease slope, 10 min; at 10 µM; stronger effect = lower value.
The target in assay [7] is Alpha-2C adrenergic receptor (Homo sapiens) (UniProt P18825). In words: compounds altering alpha2C-coupled GIRK flux – cell-based, HEK293 alpha2C/GIRK1/2, thallium flux, primary screen (AID 624;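 active = fluorescence slope after compound addition differing from the mean of all screened samples at 99.7% confidence, in either direction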;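 note: slope of fluorescence ratio to pre-addition baseline per second over 15 to 24 s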). The settings on record: thallium flux BTC fluorescence, at 10 µM, actives lie on both sides.
Assay [8] is described as follows: inhibitors of larval lipid processing in zebrafish, primary screen, whole organism, PED6 fluorescence, gall bladder and intestine (AID 686;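 active = a full or partial loss of lipid-probe fluorescence in the fish gall bladder, intestine or both, judged by eye; inactive = no fluorescence loss, or compound toxic to the fish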;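 note: larvae 5 to 7 days old with five fish per well; signal comes from phospholipase A2 cleavage of quenched PED6 carried via bile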). The settings on record: Zebrafish larvae PED6 lipid processing, fluorescence scoring; screened at 20 µM (by protocol). The essentials:
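Incubation: overnight exposure of larvae to compound plus PED6 / Test system: live zebrafish larvae aged 5-7 days, whole organism / Amount: 5 larvae per well / Read-out basis: visual per-well fluorescence inhibition score / Signal: visual fluorescence microscopy scoring of gall bladder, gut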

Assay [9] in a line: loss of swimming-algae plug formation – whole organism, Chlamydomonas reinhardtii, WT vs cilia-less mutant, absorbance, 96-well, primary screen (AID 463189).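 Note: 0% = wild type cc124 cells in DMSO and 100% = ciliumless bld1 mutant cells.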 The conditions noted are these: Chlamydomonas reinhardtii gravitaxis, OD600 absorbance, 2 days; at 10 µM; stronger effect = higher value.
Setting [10] is: measured here: cell density z-score.
[11] abbreviates: measured here: nuclear c-Myc green intensity z-score.
[12] abbreviates: measured here: nuclear pErk red intensity z-score, stronger effect = higher value.

Activity calls are given as the source filed them.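 Rule for the calls, unless noted: active = inhibition at or above 50% relative to wild type and mutant plate controls; inactive = inhibition below 50%.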

Sequence of Voltage-gated potassium channel subunit beta-2 (Rattus norvegicus) (P62483 whole entry, looked up): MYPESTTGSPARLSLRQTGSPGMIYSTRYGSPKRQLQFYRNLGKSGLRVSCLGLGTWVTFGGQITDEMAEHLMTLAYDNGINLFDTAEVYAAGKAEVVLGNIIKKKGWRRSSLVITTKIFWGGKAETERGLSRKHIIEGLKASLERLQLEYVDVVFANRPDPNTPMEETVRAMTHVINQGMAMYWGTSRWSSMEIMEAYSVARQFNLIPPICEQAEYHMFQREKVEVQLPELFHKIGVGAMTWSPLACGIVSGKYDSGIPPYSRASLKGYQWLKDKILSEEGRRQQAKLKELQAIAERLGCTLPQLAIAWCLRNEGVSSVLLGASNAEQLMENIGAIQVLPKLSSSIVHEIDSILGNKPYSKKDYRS
Sequence of Alpha-2C adrenergic receptor (Homo sapiens) (P18825 whole entry, looked up): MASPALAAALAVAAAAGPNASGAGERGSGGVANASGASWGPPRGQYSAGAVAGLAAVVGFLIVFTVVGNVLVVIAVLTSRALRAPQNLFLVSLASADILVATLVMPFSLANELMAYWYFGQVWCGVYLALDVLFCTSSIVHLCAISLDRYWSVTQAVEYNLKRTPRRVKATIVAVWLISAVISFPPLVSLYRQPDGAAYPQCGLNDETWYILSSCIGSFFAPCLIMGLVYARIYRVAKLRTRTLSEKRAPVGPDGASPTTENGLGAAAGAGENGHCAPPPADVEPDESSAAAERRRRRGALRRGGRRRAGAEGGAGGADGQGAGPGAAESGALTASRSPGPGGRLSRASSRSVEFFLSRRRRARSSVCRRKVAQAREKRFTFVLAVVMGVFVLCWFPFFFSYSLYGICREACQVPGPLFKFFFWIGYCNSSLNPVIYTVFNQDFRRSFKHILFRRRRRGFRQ
Sequence of Dual specificity protein phosphatase 6 (Homo sapiens) (Q16828 whole entry, looked up): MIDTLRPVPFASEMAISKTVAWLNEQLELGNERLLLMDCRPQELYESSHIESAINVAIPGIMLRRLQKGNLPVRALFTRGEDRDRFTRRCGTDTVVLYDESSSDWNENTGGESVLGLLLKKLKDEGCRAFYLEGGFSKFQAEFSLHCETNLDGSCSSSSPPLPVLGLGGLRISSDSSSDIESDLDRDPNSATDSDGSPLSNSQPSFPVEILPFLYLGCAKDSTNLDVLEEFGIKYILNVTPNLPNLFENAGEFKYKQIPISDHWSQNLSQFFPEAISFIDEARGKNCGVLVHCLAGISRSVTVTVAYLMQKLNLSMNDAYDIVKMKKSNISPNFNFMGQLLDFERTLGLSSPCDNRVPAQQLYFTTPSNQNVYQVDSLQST

For the molecule `Cn1c(OCc2ccco2)nc2c1c(=O)n(Cc1ccc(Cl)c(Cl)c1)c(=O)n2C`, in [1], the cell count is 642. For the same molecule, the inhibition was -4.4% (inactive) in [1], 12.6% (inactive) in [2], 0.671% (inactive) in assay [4] and -1.38% (inactive) in [9]. The nuclei count in assay [2] stood at 136%. For the same molecule, the z-score in assay [3] (setting [10]) is 1.05; in assay [3] (setting [11]) it was 0.078; in [3] (setting [12]), -0.436. In addition, the fluorescence slope in assay [5] is -0.521 (inactive). Further, in assay [6], the NADPH fluorescence slope was -4.1e-05 (inactive). Besides, the slope in [7] is 0.00511 (inactive). Besides, in [8], the call was inactive.

In the case of `COc1cccc(C2/C(=C(/O)c3cnn(-c4ccccc4)c3C)C(=O)C(=O)N2CCN(C)C)c1` (stereo unspecified), the cell count in assay [1] is 510. The inhibition in assay [1] was -2.9% (inactive); in assay [2], -176% (inactive); in assay [4], -8.76% (inactive); in assay [9], 7.34% (inactive). This molecule also returned a nuclei count in [2] of 132%. In addition, the z-score is 0.354 in assay [3] (setting [10]), -0.911 in assay [3] (setting [11]) and 0.0449 in assay [3] (setting [12]). Besides, the fluorescence slope in assay [5] is -0.551 (inactive). For the same molecule, the NADPH fluorescence slope in [6] is -7.2e-05 (inactive). Moreover, the slope in assay [7] was 0.00551 (inactive). Also, the outcome in assay [8] was inactive.

Regarding `Cc1nc(-c2c(-c3ccc(O)cc3O)noc2C(F)(F)F)cs1`, the cell count in assay [1] came out at 518. Besides, the inhibition in assay [1] is -18.3% (inactive); in assay [2] it was -135% (inactive); in assay [4], 20.2% (inactive); in [9], 20.1% (inactive). Also, the nuclei count in [2] is 163%. For the same molecule, the z-score in assay [3] (setting [10]) was 0.818; in assay [3] (setting [11]), -0.387; in [3] (setting [12]), 0.0899. Further, the fluorescence slope in [5] was -0.468 (inactive). In addition, the NADPH fluorescence slope in assay [6] is -0.000226 (inactive). Besides, in [7], the slope was 0.00467 (inactive). Besides, the molecule was called inactive in assay [8].

Consider `S=c1nc(-c2ccccc2)[nH]n1-c1ccccc1`, for which the cell count in [1] was 339. Further, the inhibition is -3.4% (inactive) in assay [1], -90.9% (inactive) in assay [2], 11.4% (inactive) in assay [4] and -5.69% (inactive) in [9]. Further, the nuclei count in assay [2] stood at 110%. In addition, the z-score in [3] (setting [10]) was 1.6; in assay [3] (setting [11]), -1.83; in [3] (setting [12]), -0.637. Moreover, the fluorescence slope in assay [5] was -0.454 (inactive). Besides, the NADPH fluorescence slope in assay [6] was 3.3e-06 (inactive). Moreover, the slope in assay [7] was 0.0253 (active). Also, the molecule was called inactive in assay [8].

Take `CC(C)OC(=O)C(C#N)c1nc2ccccc2nc1N1CCCC1` (stereo unspecified): the cell count in assay [1] amounted to 485. Further, the inhibition in assay [1] was -22.5% (inactive); in assay [2] it was -48.2% (inactive); in [4], 22.7% (inactive); in assay [9] it was 5.71% (inactive). The nuclei count in assay [2] came out at 129%. Also, the values for the z-score in assay [3] (setting [10]), in assay [3] (setting [11]) and in assay [3] (setting [12]) were 2.22, -1.34 and -1.3, respectively. Also, the fluorescence slope in assay [5] is -0.543 (inactive). Further, the NADPH fluorescence slope in assay [6] was -1.4e-05 (inactive). In assay [7], the slope is 0.00397 (inactive). Moreover, the outcome in [8] was inactive.

Take `N#CC1=C(SCC(=O)c2ccc(Br)cc2)NC2=C(C(=O)CCC2)C1c1ccco1` (stereo unspecified): in assay [1], the cell count turned out to be 383. The inhibition in [1] was -10.4% (inactive); in [2], -96.6% (inactive); in assay [4] it was -8.59% (inactive); in assay [9], 3.41% (inactive). Further, the nuclei count in assay [2] worked out at 179%. The figures for the z-score in assay [3] (setting [10]), in assay [3] (setting [11]) and in assay [3] (setting [12]) were 0.687, -1.61 and 1.14, respectively. Further, the fluorescence slope in [5] is -0.399 (inactive). The NADPH fluorescence slope in assay [6] was -0.000128 (inactive). Moreover, the slope in assay [7] is 0.00589 (inactive). Further, the outcome in assay [8] was inactive.

`CC1=C(C(=O)Nc2ccccc2)C(c2ccncc2)C(C#N)=C(SCC(=O)NC(C)C)N1` (stereo unspecified): the cell count in assay [1] was 532. Besides, the inhibition in [1] is -8.3% (inactive); in assay [2], -82.1% (inactive); in [4], -1.12% (inactive); in assay [9] it was 5.12% (inactive). In addition, in [2], the nuclei count was found to be 162%. Further, the z-score in assay [3] (setting [10]) is -0.265; in assay [3] (setting [11]) it was 0.666; in assay [3] (setting [12]), 0.309. Moreover, the fluorescence slope in assay [5] is -0.309 (inactive). In addition, the NADPH fluorescence slope in assay [6] was 3.2e-06 (inactive). Further, the slope in assay [7] is 0.00489 (inactive). Moreover, the outcome in [8] was inactive.
